Data set [1] is described as follows: Growth inhibition of human U373 cells assessed as reduction in cell viability incubated for 72 hrs by MTT assay. Type of data set: functional, U-373MG ATCC. The settings on record: U373 MG. A digest of the protocol:
(§1)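 Glioma cells grown adherent: Hs683 in DMEM + 5–10% FBS, U373 in Earle's MEM + 10% FBS and 1 mM sodium pyruvate; trypan blue viability check before use. Exposed for 72 h to 0.01–100 μM, narciclasine as positive control. MTT read-out with formazan dissolved in DMSO; GI50 is the concentration giving 50% growth reduction versus untreated controls.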
A general note: Formazan colour is commonly taken as a measure of viable cells.

Data set [2] can be described thus: Growth inhibition of human Hs683 cells assessed as reduction in cell viability incubated for 72 hrs by MTT assay. Type of data set: functional. The settings on record: Hs 683, 72 h. A digest of the protocol:
as §1

Data set [3] can be described thus: Growth inhibition of human HL60 cells assessed as cell viability at 100 uM incubated for 24 hrs by MTT assay. Type of data set: functional. The settings on record: HL-60, 24 h, read-out: Activity. Summed up: (§2)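 Leukemic lines (HL-60, K562, Jurkat) grown in suspension in RPMI-1640 + 10% heat-inactivated FBS. Colorectal HT-29 and Caco-2 grown adherent in DMEM + 5–10% FBS. Cells kept at 37 °C, 5% CO2, and checked for viability by trypan blue before use. Single final concentration 100 μM for 24 h at 37 °C, camptothecin as positive control. MTT read-out with formazan dissolved in DMSO; viability expressed relative to untreated control set at 100%.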

Data set [4] can be described thus: Growth inhibition of human WBC cells assessed as cell viability at 100 uM incubated for 24 hrs by MTT assay. Type of data set: cell-based. The settings on record: WBC cells (white blood cells), read-out: Activity. Summed up: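 Freshly isolated human peripheral leucocytes from volunteers, exposed at a single final concentration of 100 μM for 24 h, camptothecin as comparator. Viability read by MTT assay with formazan dissolved in DMSO.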

Data set [5] deals with Jurkat. In words: Growth inhibition of human Jurkat cells assessed as cell viability at 100 uM incubated for 24 hrs by MTT assay. Type of data set: functional. Conditions: read-out: Activity. A digest of the protocol: as §2
In data set [6] the test system is K562. Put plainly: Growth inhibition of human K562 cells assessed as cell viability at 100 uM incubated for 24 hrs by MTT assay. Type of data set: functional. Conditions: K562, 24 h, read-out: Activity. Summed up: as §2
Data set [7] can be described thus: Growth inhibition of human Caco2 cells assessed as cell viability at 100 uM incubated for 24 hrs by MTT assay. Type of data set: functional. Conditions: Caco-2, 24 h, read-out: Activity. A digest of the protocol:
as §2

The test system of data set [8] is HT-29. In words: Growth inhibition of human HT-29 cells assessed as cell viability at 100 uM incubated for 24 hrs by MTT assay. Type of data set: functional. Conditions: HT-29, 24 h, read-out: Activity. A digest of the protocol:
as §2

We go through 19 compounds from ChEMBL document CHEMBL3797032, “Synthesis and in vitro growth inhibitory activity of novel silyl- and trityl-modified nucleosides” (Bioorg Med Chem, 2016).

SMILES strings stand for the structures. A value given as a limit tells only on which side of the number the result lay.

For the compound `Cc1cn([C@@H]2O[C@H](CO[Si](c3ccccc3)(c3ccccc3)C(C)(C)C)[C@@H](O)[C@H]2O)c(=O)[nH]c1=O`, the results for the GI50 in data set [1] and in data set [2] were 25 µM and 27 µM, respectively.
In the case of `CC(=O)O[C@@H]1[C@H](OC(C)=O)[C@@H](CO[Si](c2ccccc2)(c2ccccc2)C(C)(C)C)O[C@H]1n1ccc(=O)[nH]c1=O`, the viability at 100 µM in data set [3] was 11.2%; in data set [5], above 50%; in data set [6], 35.5%; in data set [7] it was above 50%; in data set [8] it was above 50%. In data set [4], the viability at 24 h, 100 µM came to 100%. Further, the figures for the GI50 in data set [1] and in data set [2] were 32 µM and 29 µM, respectively.
With `CC(C)(C)[Si](OC[C@H]1O[C@@H](n2ccc(N)nc2=O)[C@H](O)[C@@H]1O)(c1ccccc1)c1ccccc1`, the viability at 100 µM stood at 26% in data set [3]; 16% in data set [5]; 35.6% in data set [6]; 37.2% in data set [7]; 25.6% in data set [8]. Also, in data set [4], the viability at 24 h, 100 µM came out at 100%. In addition, the GI50 (as a rule, the concentration that inhibits growth by half) in data set [1] turned out to be 28 µM; in data set [2], 40 µM.
Regarding `Cc1cn([C@@H]2O[C@@H]3CO[Si](C(C)C)(C(C)C)O[Si](C(C)C)(C(C)C)O[C@H]3[C@H]2O)c(=O)[nH]c1=O`, the GI50 in data set [1] amounted to 87 µM; in data set [2] it was 91 µM.
In the case of `CC(C)(C)[Si](C)(C)OC[C@H]1O[C@@H](n2ccc(=O)[nH]c2=O)[C@H](O)[C@@H]1O`, the GI50 in data set [1] came to 71 µM; in data set [2], 84 µM.
With `CC(C)[Si]1(C(C)C)OC[C@H]2O[C@@H](n3ccc(=O)n(C(=O)c4ccccc4)c3=O)[C@H](O)[C@@H]2O[Si](C(C)C)(C(C)C)O1`, the GI50 in data set [1] and in data set [2] was 29 µM each time.
For the compound `CC(C)[Si]1(C(C)C)OC[C@H]2O[C@@H](n3ccc(=O)[nH]c3=O)[C@H](O)[C@@H]2O[Si](C(C)C)(C(C)C)O1`, the GI50 was determined as 81 µM in data set [1] and 83 µM in data set [2].
As to `COc1ccc(C(OC[C@H]2O[C@@H](n3ccc(=O)[nH]c3=O)[C@H](OC(C)=O)[C@@H]2OC(C)=O)(c2ccccc2)c2ccc(OC)cc2)cc1`, the viability at 100 µM in data set [3], in data set [5], in data set [6], in data set [7] and in data set [8] was above 50% throughout. In addition, the viability at 24 h, 100 µM in data set [4] is 100%. Moreover, the GI50 in data set [1] was found to be 40 µM; in data set [2], 28 µM.
Consider `CC(C)(C)[Si](OC[C@H]1O[C@@H](n2cnc3c(N)ncnc32)[C@H](O)[C@@H]1O)(c1ccccc1)c1ccccc1`, for which the viability at 100 µM was 27.9% in data set [3]; 18.3% in data set [5]; 45.5% in data set [6]; above 50% in data set [7]; above 50% in data set [8]. The viability at 24 h, 100 µM in data set [4] worked out at 59.3%. Besides, the GI50 in data set [1] turned out to be 44 µM; in data set [2], 46 µM.
Regarding `CC(=O)O[C@@H]1[C@H](OC(C)=O)[C@@H](CO[Si](c2ccccc2)(c2ccccc2)C(C)(C)C)O[C@H]1n1ccc(=O)n(C(=O)c2ccccc2)c1=O`, the results for the GI50 in data set [1] and in data set [2] were 26 µM and 35 µM, respectively.
Turning to `CC(C)(C)[Si](OC[C@H]1O[C@@H](n2ccc(=O)[nH]c2=O)[C@H](O)[C@@H]1O)(c1ccccc1)c1ccccc1`, the viability at 100 µM in data set [3] was 5.6%; in data set [5], 6.3%; in data set [6], 9.4%; in data set [7] it was 37.4%; in data set [8], 29.4%. The viability at 24 h, 100 µM in data set [4] stood at 61.5%. Moreover, the values for the GI50 in data set [1] and in data set [2] were 36 µM and 35 µM, respectively.
As for `CC(C)[Si]1(C(C)C)OC[C@H]2O[C@@H](n3ccc(=O)[nH]c3=O)C(=O)[C@@H]2O[Si](C(C)C)(C(C)C)O1`, the values for the GI50 in data set [1] and in data set [2] were 71 µM and 70 µM, respectively.
`O=C1N[C@@H]2C(=C[C@H](O)[C@@H](O)[C@H]2O)c2cc3c(c(O)c21)OCO3` [NARCICLASINE]: the GI50 in data set [1] came to 0.029 µM; in data set [2], 0.04 µM.
Take `COc1ccc(C(OC[C@H]2O[C@@H](n3ccc(=O)[nH]c3=O)[C@H](O)[C@@H]2O)(c2ccccc2)c2ccc(OC)cc2)cc1`: the viability at 100 µM in data set [3] came to 6.5%; in data set [5], 5.2%; in data set [6], 8.3%; in data set [7] it was 26.1%; in data set [8], 27.8%. For the same compound, in data set [4], the viability at 24 h, 100 µM amounted to 82.7%. Also, the GI50 in data set [1] worked out at 40 µM; in data set [2], 39 µM.
With `COc1ccc(C(OC[C@H]2O[C@@H](n3ccc(=O)n(C(=O)c4ccccc4)c3=O)[C@H](OC(C)=O)[C@@H]2OC(C)=O)(c2ccccc2)c2ccc(OC)cc2)cc1`, the values for the GI50 in data set [1] and in data set [2] were 39 µM and 44 µM, respectively.
For `CC(C)C(C)(C)[Si](C)(C)OC[C@H]1O[C@@H](n2ccc(=O)[nH]c2=O)[C@H](O)[C@@H]1O`, in that order: above 100 µM and above 100 µM.
`CC[C@@]1(O)C(=O)OCc2c1cc1n(c2=O)Cc2cc3ccccc3nc2-1` [CAMPTOTHECIN]: the viability at 100 µM in data set [3] amounted to 23.4%; in data set [5], 8.9%; in data set [6] it was 39.6%; in data set [7] it was 12.8%; in data set [8], 11.4%. Further, in data set [4], the viability at 24 h, 100 µM turned out to be 34.6%.
For the compound `Cc1cn([C@@H]2O[C@H](CO[Si](C)(C)C(C)(C)C(C)C)[C@@H](O)[C@H]2O)c(=O)[nH]c1=O`, the GI50 in data set [1] came to 68 µM; in data set [2] it was 64 µM.
Regarding `Cc1cn([C@@H]2O[C@H](CO[Si](C)(C)C(C)(C)C)[C@@H](O)[C@H]2O)c(=O)[nH]c1=O`, the results for the GI50 in data set [1] and in data set [2] were above 100 µM and 77 µM, respectively.
